Assay results published in ChEMBL document CHEMBL1149298, “Stereochemical studies of the monocyclic agouti-related protein (103-122) Arg-Phe-Phe residues: conversion of a melanocortin-4 receptor antagonist into an agonist and results in the discovery of a potent and selective melanocortin-1 agonist” (J Med Chem, 2004).

Key:
[1] = target: Melanocyte-stimulating hormone receptor (Mus musculus, UniProt Q01727); assay: Agonist activity at mouse MC1R expressed in HEK293 cells by beta-galactosidase assay; assay type: functional, cell-based
[2] = target: T1, Melanocortin receptor 3 (Mus musculus, UniProt P33033); assay: Agonist activity at mouse MC3R expressed in HEK293 cells by beta-galactosidase assay; assay type: functional, cell-based
[3] = target: T2, Melanocortin receptor 4 (Mus musculus, UniProt P56450); assay: Agonist activity at mouse MC4R expressed in HEK293 cells by beta-galactosidase assay; assay type: functional, cell-based
[4] = target: Melanocortin receptor 5 (Mus musculus, UniProt P41149); assay: Agonist activity at mouse MC5R expressed in HEK293 cells by beta-galactosidase assay; assay type: functional, cell-based
[5] = target: Melanocortin receptor 3 (Mus musculus) (UniProt P33033); assay: Agonist activity at mouse MC3R expressed in HEK293 cells by beta-galactosidase assay at 100 uM relative to forskolin; assay type: functional, cell-based; details: filed as agonist
[6] = target: Melanocortin receptor 4 (Mus musculus) (UniProt P56450); assay: Agonist activity at mouse MC4R expressed in HEK293 cells by beta-galactosidase assay at 100 uM relative to forskolin; assay type: functional, cell-based; details: filed as agonist
[7] = target: T1, Melanocortin receptor 3; assay: Displacement of MT2 from mouse MC3R expressed in HEK293 cells; assay type: cell-based
In short: (§1)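 Antagonism was measured in the same CRE/β-galactosidase assay in HEK-293 cells stably expressing the mouse receptor, as the dose-dependent competitive shift of MTII agonist response. pA2 was obtained by Schild analysis and converted to Ki. Values are means of duplicate wells from at least three independent experiments, ± SEM.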

[8] = target: T2, Melanocortin receptor 4; assay: Displacement of MT2 from mouse MC4R expressed in HEK293 cells; assay type: cell-based; in short: as §1
[9] = organism: Mus musculus; assay: Selectivity for mouse MC1R over mouse MC3R
[10] = organism: Mus musculus; assay: Selectivity for mouse MC1R over mouse MC4R
[11] = organism: Mus musculus; assay: Selectivity for mouse MC1R over mouse MC5R

Melanocortin receptor 3 (Mus musculus), sequence (P33033 whole entry): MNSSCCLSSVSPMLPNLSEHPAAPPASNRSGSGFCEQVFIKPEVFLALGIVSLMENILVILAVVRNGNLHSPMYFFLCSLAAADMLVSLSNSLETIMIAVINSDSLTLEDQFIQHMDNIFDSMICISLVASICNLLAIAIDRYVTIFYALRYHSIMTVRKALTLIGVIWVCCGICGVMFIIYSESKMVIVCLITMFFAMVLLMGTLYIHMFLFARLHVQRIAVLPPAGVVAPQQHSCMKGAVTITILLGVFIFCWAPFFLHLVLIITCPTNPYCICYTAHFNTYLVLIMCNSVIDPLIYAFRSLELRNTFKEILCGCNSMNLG
T1 sequence (P33033 whole entry): as above
Melanocyte-stimulating hormone receptor, sequence (Q01727 whole entry): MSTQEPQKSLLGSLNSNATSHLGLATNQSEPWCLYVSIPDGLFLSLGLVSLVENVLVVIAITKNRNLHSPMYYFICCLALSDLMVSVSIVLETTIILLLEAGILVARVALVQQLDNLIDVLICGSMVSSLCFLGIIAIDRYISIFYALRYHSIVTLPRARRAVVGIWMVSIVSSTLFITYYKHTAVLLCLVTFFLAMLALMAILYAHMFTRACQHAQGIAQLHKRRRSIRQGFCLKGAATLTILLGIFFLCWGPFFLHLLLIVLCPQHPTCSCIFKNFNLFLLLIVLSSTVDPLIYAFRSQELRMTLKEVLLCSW
T2 sequence (P56450 whole entry): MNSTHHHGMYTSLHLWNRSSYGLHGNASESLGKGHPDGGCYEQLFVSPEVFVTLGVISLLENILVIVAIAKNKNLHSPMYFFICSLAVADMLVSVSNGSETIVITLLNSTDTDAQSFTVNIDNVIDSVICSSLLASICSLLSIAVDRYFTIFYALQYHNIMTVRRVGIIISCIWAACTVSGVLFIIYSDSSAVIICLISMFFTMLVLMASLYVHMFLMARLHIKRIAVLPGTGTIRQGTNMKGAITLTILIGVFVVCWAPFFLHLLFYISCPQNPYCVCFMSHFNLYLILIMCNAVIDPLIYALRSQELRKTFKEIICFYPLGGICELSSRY
Melanocortin receptor 5, sequence (P41149 whole entry): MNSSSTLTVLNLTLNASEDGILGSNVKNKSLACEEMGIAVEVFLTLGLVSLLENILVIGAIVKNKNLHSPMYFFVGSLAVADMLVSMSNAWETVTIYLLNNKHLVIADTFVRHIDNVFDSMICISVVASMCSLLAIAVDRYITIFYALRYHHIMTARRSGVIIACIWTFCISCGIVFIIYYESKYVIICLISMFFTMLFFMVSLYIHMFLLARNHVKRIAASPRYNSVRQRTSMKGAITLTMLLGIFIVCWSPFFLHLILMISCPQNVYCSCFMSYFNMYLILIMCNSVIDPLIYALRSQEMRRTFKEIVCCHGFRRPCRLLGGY
Melanocortin receptor 4 (Mus musculus), sequence (P56450 whole entry): as the sequence (P56450 whole entry) above

EC50 [1] | EC50 [2] | EC50 [3] | EC50 [4] | Activity [5] [%] | Activity [6] [%] | pA2 [7] | pA2 [8] | Selectivity ratio [9] | Selectivity ratio [10] | Selectivity ratio [11] | SMILES
1.75 µM (agonist) | 5.51 µM (agonist) | 8.3 µM (agonist) | 4.6 µM (agonist) | – | – | – | – | – | – | – | CC(C)C[C@H](NC(=O)[C@H](CCCCN)NC(=O)[C@H](CCCNC(=N)N)NC(=O)[C@H](C)NC(=O)[C@H](Cc1ccc(O)cc1)NC(=O)[C@@H]1CSSC[C@H](NC(=O)[C@H](Cc2ccc(O)cc2)NC(=O)[C@H](C)NC(=O)[C@@H](NC(=O)[C@H](C)NC(=O)[C@H](C)NC(=O)[C@@H]2CCCN2C(=O)[C@@H](N)CC(=O)O)[C@@H](C)O)C(=O)N[C@H](CCCNC(=N)N)C(=O)N[C@H](Cc2ccccc2)C(=O)N[C@@H](Cc2ccccc2)C(=O)N[C@@H](CC(N)=O)C(=O)N[C@@H](C)C(=O)N[C@@H](Cc2ccccc2)C(=O)N1)C(=O)O
3.75 µM (agonist) | 22.6 µM (agonist) | 21.5 µM (agonist) | 13.2 µM (agonist) | – | – | – | – | – | – | – | CC(C)C[C@H](NC(=O)[C@H](CCCCN)NC(=O)[C@H](CCCNC(=N)N)NC(=O)[C@H](C)NC(=O)[C@H](Cc1ccc(O)cc1)NC(=O)[C@@H]1CSSC[C@H](NC(=O)[C@H](Cc2ccc(O)cc2)NC(=O)[C@H](C)NC(=O)[C@@H](NC(=O)[C@H](C)NC(=O)[C@H](C)NC(=O)[C@@H]2CCCN2C(=O)[C@@H](N)CC(=O)O)[C@@H](C)O)C(=O)N[C@H](CCCNC(=N)N)C(=O)N[C@H](Cc2ccccc2)C(=O)N[C@H](Cc2ccccc2)C(=O)N[C@@H](CC(N)=O)C(=O)N[C@@H](C)C(=O)N[C@@H](Cc2ccccc2)C(=O)N1)C(=O)O
0.96 µM (agonist) | – | – | > 100 µM (agonist) | – | – | 6.15 | 6.92 | – | – | – | CC(C)C[C@H](NC(=O)[C@H](CCCCN)NC(=O)[C@H](CCCNC(=N)N)NC(=O)[C@H](C)NC(=O)[C@H](Cc1ccc(O)cc1)NC(=O)[C@@H]1CSSC[C@H](NC(=O)[C@H](Cc2ccc(O)cc2)NC(=O)[C@H](C)NC(=O)[C@@H](NC(=O)[C@H](C)NC(=O)[C@H](C)NC(=O)[C@@H]2CCCN2C(=O)[C@@H](N)CC(=O)O)[C@@H](C)O)C(=O)N[C@@H](CCCNC(=N)N)C(=O)N[C@@H](Cc2ccccc2)C(=O)N[C@H](Cc2ccccc2)C(=O)N[C@@H](CC(N)=O)C(=O)N[C@@H](C)C(=O)N[C@@H](Cc2ccccc2)C(=O)N1)C(=O)O (stereo in doubt; 1)

Second part, the molecule before the results:

SMILES | EC50 [1] | EC50 [2] | EC50 [3] | EC50 [4] | Activity [5] [%] | Activity [6] [%] | pA2 [7] | pA2 [8] | Selectivity ratio [9] | Selectivity ratio [10] | Selectivity ratio [11]
CC(C)C[C@H](NC(=O)[C@H](CCCCN)NC(=O)[C@H](CCCNC(=N)N)NC(=O)[C@H](C)NC(=O)[C@H](Cc1ccc(O)cc1)NC(=O)[C@@H]1CSSC[C@H](NC(=O)[C@H](Cc2ccc(O)cc2)NC(=O)[C@H](C)NC(=O)[C@@H](NC(=O)[C@H](C)NC(=O)[C@H](C)NC(=O)[C@@H]2CCCN2C(=O)[C@@H](N)CC(=O)O)[C@@H](C)O)C(=O)N[C@@H](CCCNC(=N)N)C(=O)N[C@@H](Cc2ccccc2)C(=O)N[C@H](Cc2ccccc2)C(=O)N[C@@H](CC(N)=O)C(=O)N[C@@H](C)C(=O)N[C@@H](Cc2ccccc2)C(=O)N1)C(=O)O (stereo in doubt; 4) | 0.12 µM (agonist) | 13.7 µM (agonist) | 3.7 µM (agonist) | 2.22 µM (agonist) | – | – | – | – | – | – | –
CC(C)C[C@H](NC(=O)[C@H](CCCCN)NC(=O)[C@H](CCCNC(=N)N)NC(=O)[C@H](C)NC(=O)[C@H](Cc1ccc(O)cc1)NC(=O)[C@@H]1CSSC[C@H](NC(=O)[C@H](Cc2ccc(O)cc2)NC(=O)[C@H](C)NC(=O)[C@@H](NC(=O)[C@H](C)NC(=O)[C@H](C)NC(=O)[C@@H]2CCCN2C(=O)[C@@H](N)CC(=O)O)[C@@H](C)O)C(=O)N[C@H](CCCNC(=N)N)C(=O)N[C@@H](Cc2ccccc2)C(=O)N[C@@H](Cc2ccccc2)C(=O)N[C@@H](CC(N)=O)C(=O)N[C@@H](C)C(=O)N[C@@H](Cc2ccccc2)C(=O)N1)C(=O)O | 6.33 µM (agonist) | – | 37.7 µM (agonist) | 18.3 µM (agonist) | 70 | – | – | – | – | – | –
CC(C)C[C@H](NC(=O)[C@H](CCCCN)NC(=O)[C@H](CCCNC(=N)N)NC(=O)[C@H](C)NC(=O)[C@H](Cc1ccc(O)cc1)NC(=O)[C@@H]1CSSC[C@H](NC(=O)[C@H](Cc2ccc(O)cc2)NC(=O)[C@H](C)NC(=O)[C@@H](NC(=O)[C@H](C)NC(=O)[C@H](C)NC(=O)[C@@H]2CCCN2C(=O)[C@@H](N)CC(=O)O)[C@@H](C)O)C(=O)N[C@@H](CCCNC(=N)N)C(=O)N[C@H](Cc2ccccc2)C(=O)N[C@@H](Cc2ccccc2)C(=O)N[C@@H](CC(N)=O)C(=O)N[C@@H](C)C(=O)N[C@@H](Cc2ccccc2)C(=O)N1)C(=O)O | 0.093 µM (agonist) | – | – | 1.41 µM (agonist) | 50 | 75 | 6.14 | 6.56 | – | – | –
CC(C)C[C@H](NC(=O)[C@H](CCCCN)NC(=O)[C@H](CCCNC(=N)N)NC(=O)[C@H](C)NC(=O)[C@H](Cc1ccc(O)cc1)NC(=O)[C@@H]1CSSC[C@H](NC(=O)[C@H](Cc2ccc(O)cc2)NC(=O)[C@H](C)NC(=O)[C@@H](NC(=O)[C@H](C)NC(=O)[C@H](C)NC(=O)[C@@H]2CCCN2C(=O)[C@@H](N)CC(=O)O)[C@@H](C)O)C(=O)N[C@H](CCCNC(=N)N)C(=O)N[C@@H](Cc2ccccc2)C(=O)N[C@H](Cc2ccccc2)C(=O)N[C@@H](CC(N)=O)C(=O)N[C@@H](C)C(=O)N[C@@H](Cc2ccccc2)C(=O)N1)C(=O)O | 5.27 µM (agonist) | – | 8.33 µM (agonist) | 19.8 µM (agonist) | 70 | – | – | – | – | – | –
CC(C)C[C@H](NC(=O)[C@H](CCCCN)NC(=O)[C@H](CCCNC(=N)N)NC(=O)[C@H](C)NC(=O)[C@H](Cc1ccc(O)cc1)NC(=O)[C@@H]1CSSC[C@H](NC(=O)[C@H](Cc2ccc(O)cc2)NC(=O)[C@H](C)NC(=O)[C@@H](NC(=O)[C@H](C)NC(=O)[C@H](C)NC(=O)[C@@H]2CCCN2C(=O)[C@@H](N)CC(=O)O)[C@@H](C)O)C(=O)N[C@@H](CCCNC(=N)N)C(=O)N[C@H](Cc2ccccc2)C(=O)N[C@H](Cc2ccccc2)C(=O)N[C@@H](CC(N)=O)C(=O)N[C@@H](C)C(=O)N[C@@H](Cc2ccccc2)C(=O)N1)C(=O)O | 0.064 µM (agonist) | 63.3 µM (agonist) | 6.24 µM (agonist) | 11.4 µM (agonist) | – | – | – | – | 990 | 98 | 180
